Screening data deposited in PubChem by several laboratories.
An excerpt weighted towards active compounds, which were near 2.7% of everything screened.
MC4R antag cAMP – antagonists of human melanocortin 4 receptor (MC4R). P32245. MC4R-expressing cells, MTII-stimulated cAMP, LANCE TR-FRET. inhibition, % at 6.5 µM. 0.48% of 360,000 active. AID 540295;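 active means inhibition above its plate's cutoff, the mean of tested wells on that plate plus 3 SD, cut at about 29% in these data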;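 further: 0% = Melanotan II alone and 100% = Melanotan II plus saturating MCL0020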
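System: U2OS-MC4R stable cell line; Technique: Eu-cAMP/anti-cAMP TR-FRET, emission 671 nm; Repeats: single well per compound; Also added: Melanotan II; Dosing: one concentration, 6.5 µM nominal; Schedule: 30-min compound, 1-h challenge, 1-h detection, room temperature.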
PREPL inhibitor – human PREPL enzyme inhibition; AID 2751; recombinant PREPL, fluorescence polarization activity-based probe; Q4J6C6; 0.68% of 320,000 active; inhibition, % at 5.96 µM; in the data active means inhibition above about 43%;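 further: 0% = enzyme with DMSO and 100% = wells lacking enzyme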
Target sequence (Q4J6C6 whole entry, looked up): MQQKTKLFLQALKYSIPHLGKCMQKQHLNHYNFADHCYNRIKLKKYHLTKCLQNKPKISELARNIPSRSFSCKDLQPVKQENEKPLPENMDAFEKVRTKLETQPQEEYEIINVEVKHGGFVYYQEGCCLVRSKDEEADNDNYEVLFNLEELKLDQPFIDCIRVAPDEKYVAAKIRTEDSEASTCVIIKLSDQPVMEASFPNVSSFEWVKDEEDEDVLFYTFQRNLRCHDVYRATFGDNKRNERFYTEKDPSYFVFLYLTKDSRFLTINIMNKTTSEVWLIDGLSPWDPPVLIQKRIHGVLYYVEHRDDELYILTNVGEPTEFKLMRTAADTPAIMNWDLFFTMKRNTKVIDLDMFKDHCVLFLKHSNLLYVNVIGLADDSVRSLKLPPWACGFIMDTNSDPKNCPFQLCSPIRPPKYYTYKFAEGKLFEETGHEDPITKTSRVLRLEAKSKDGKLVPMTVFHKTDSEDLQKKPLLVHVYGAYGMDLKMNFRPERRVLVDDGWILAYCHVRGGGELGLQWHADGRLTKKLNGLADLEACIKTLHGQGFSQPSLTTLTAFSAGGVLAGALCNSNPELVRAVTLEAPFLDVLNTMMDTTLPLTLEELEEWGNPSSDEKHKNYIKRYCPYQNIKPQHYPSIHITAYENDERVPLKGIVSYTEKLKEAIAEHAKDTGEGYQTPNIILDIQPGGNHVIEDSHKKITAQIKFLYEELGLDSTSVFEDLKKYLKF
HTR2A ag – agonists of mouse serotonin 5-HT2A receptor (HTR2A). P35363. CHO-K1 mHTR2A beta-arrestin complementation, luminescence; percent of 30 µM serotonin response. activation, % at 7.6 µM. 0.66% of 360,000 active;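 active means activation above a run cutoff, the mean activation of all tested compounds plus 3 SD, cut at about 14% in these data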;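 further: 0% = plate median of compound wells and 100% = 30 µM serotonin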
NTR1 ag – NTR1 (human) agonism; activation, % at 20 µM; P30989; 0.17% of 330,000 active; AID 493036; NTR1-U2OS beta-arrestin-GFP spot imaging, agonist mode;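 active means activation at or above 40% of the spot to cytoplasm intensity ratio, with at least 20 cells analyzed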;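 further: 0% = DMSO without peptide and 100% = 100 nM NTR1 peptide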
MC4R barr agon – activates human MC4R beta-arrestin recruitment | U2OS MC4R beta-arrestin complementation, luminescence; percent of melanotan II response, DMSO zero | activation, % at 8.9 µM | 0.98% of 360,000 active | P32245;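 active means activation above a per-plate cutoff, the mean activation of sample wells on that plate plus 3 SD, cut at about 8% in these data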
Hep lipid drop – modulators of hepatic lipid droplet formation | inhibition, % at 6.5 µM | 0.4% of 240,000 active | AML12 mouse hepatocytes, oleate lipid droplets, BODIPY imaging;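 active means lipid droplet intensity inhibited by at least 50%, with more than 500 cells counted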
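System: AML12 hepatocytes (mouse). Probe or stimulus: oleic acid at 100 µM to induce lipid droplet formation. Times: overnight treatment with compound plus oleate. Detection: Image-based BODIPY and DAPI two-channel analysis. Evaluation: percent inhibition of filter-corrected integrated lipid droplet intensity per well.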
MOR ag counter – activates human mu opioid receptor in HTR2A counterscreen; U2OS OPRM1 beta-arrestin PathHunter, luminescence; DMSO 0%, DAMGO 9.3 µM 100%; 5.3% of 2,300 active; shares compounds with HTR2A ag; activation, % at 9.3 µM;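 active means mean activation above the mean of DMSO-only wells plus 3 SD, cut at about 0.5% in these data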
m5-HT2A ag conf – mouse HTR2A agonism confirmed. 19% of 2,300 active. activation, % at 7.6 µM. shares compounds with HTR2A ag. CHO-K1 PathHunter beta-arrestin recruitment, luminescence; DMSO 0%, 30 µM serotonin 100%. AID 624381;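 active means mean activation across triplicates above the hit threshold derived in the original primary screen, cut at about 15% in these data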
An asterisk follows results filed as active; · = no result given.

SMILES | MC4R antag cAMP | PREPL inhibitor | HTR2A ag | NTR1 ag | MC4R barr agon | Hep lipid drop | MOR ag counter | m5-HT2A ag conf
CC1(C(=O)Nc2ccc(Cl)c(C(F)(F)F)c2)Cc2c(-c3ccc(C(N)=O)cc3)ccnc2O1 (stereo unspecified) | 8 | · | 4 | · | -2 | · | · | ·
CCCCn1nc(C(=O)Nc2c(C)n(C)n(-c3ccccc3)c2=O)c2ccccc2c1=O | 2 | -4 | -5 | 2 | -1 | · | · | ·
Cc1ccc(N2C(=O)/C(=C\c3ccc(C(C)C)cc3)N=C2SC2CCOC2=O)cc1 (stereo unspecified) | 4 | 3 | 1 | 10 | -1 | -30 | · | ·
CCOc1ccccc1C(=O)NCC(=O)NNC(=O)c1cccs1 | 7 | 3 | 19* | -2 | -2 | · | -1 | -5
S=C(c1ccc(N2CCCC2)c(Br)c1)N1CCCCC1 | -5 | 15 | 2 | 8 | 0 | 19 | · | ·
COC(=O)C(C)n1nnc2sc(-c3ccccc3)cc2c1=O (stereo unspecified) | 12 | -2 | 16* | -1 | -4 | -13 | 0 | 0
Cc1ccc(Cl)cc1-c1cc(C(=O)NCc2ccc(C(F)(F)F)cc2)[nH]n1 | -9 | · | -9 | · | 1 | · | · | ·
Cc1ccc(NC(=O)Nn2cnnc2)cc1 | 8 | · | 16* | 0 | -2 | 5 | -1 | 0
CCOc1ccc(C(=O)Nc2c3c(nn2-c2cccc(C)c2C)CS(=O)C3)cc1 (stereo unspecified) | 6 | 11 | 17* | 0 | -1 | · | 0 | 2
CC[N+](C)(CC)CC(O)COCC1COc2ccccc2O1 (stereo unspecified) | -3 | 13 | 16* | -1 | -1 | -3 | -1 | -2
COc1ccc(N(C)C(=O)c2cc3c(s2)-c2ccc(Cl)cc2S(=O)(=O)C3)c(OC)c1 | 5 | 8 | 14* | 4 | -2 | -3 | 0 | -5
O=C(Nc1ccc(Cl)cc1)Nc1nnc(SCc2ccc(Cl)cc2)s1 | 9 | 13 | -2 | 2 | -2 | -35 | · | ·
COC(=O)c1[nH]c2ccccc2c1NC(=O)CCN1CCSCC1 | -7 | -8 | 16* | -2 | 1 | · | -1 | -4
CCOC(=O)CS(=O)(=O)c1nc(-c2ccccc2)cc(C(F)(F)F)n1 | 13 | -9 | -10 | 2 | -4 | · | · | ·
CCOC(=O)c1ccc(NC(=O)C23CCC(C)(C(=O)O2)C3(C)C)cc1 (stereo unspecified) | -1 | 0 | 18* | -1 | -2 | -1 | -1 | -4
COc1ccccc1CNC(=O)COC(=O)c1ccc2c(=O)n3c(nc2c1)CCCCC3 | -1 | 1 | 18* | -2 | -2 | · | -1 | 0
CSc1ccccc1OCc1cc(C(=O)N(C)Cc2cnccn2)no1 | 7 | 11 | 0 | 1 | -2 | -13 | · | ·
COc1ccc(S(=O)(=O)NCCSCc2ccc(Cl)cc2)cc1NC(C)=O | 9 | · | 2 | 0 | -3 | · | · | ·
COc1ccccc1CC(=O)Nc1ccc(S(=O)(=O)N2CCOCC2)cc1 | -4 | 6 | 7 | 5 | 2 | 20 | · | ·
COc1ccc([N+](=O)[O-])cc1NCC(=O)Nc1cc(S(=O)(=O)N2CCCCC2)ccc1C | 5 | 1 | -2 | 1 | -2 | · | · | ·
CC1(C)CC(=O)C/C(=N/NC(=O)COc2ccc3ccccc3c2Br)C1 | 3 | 31 | -2 | 2 | -3 | -2 | · | ·
O=C(Cn1c(=O)cnc2ccccc21)N1CCN(S(=O)(=O)c2cccc([N+](=O)[O-])c2)CC1 | 8 | 10 | 0 | -1 | -2 | · | · | ·
CC(C)=CC(=O)N1CCCC(N2CCN(c3ccccc3C)CC2)C1 (stereo unspecified) | 9 | 7 | -11 | 0 | -1 | -1 | · | ·
Cc1ccccc1NC(=S)NCc1ccc2c(c1)cc(C)n2C | -16 | 6 | 20* | 4 | -1 | -11 | -1 | 1
Cc1ccc(C(=O)NCCNC(=O)CN2CCOCC2)cc1 | 10 | -6 | 15* | 0 | -1 | · | -1 | -2
SMILES | MC4R antag cAMP | PREPL inhibitor | HTR2A ag | NTR1 ag | MC4R barr agon | Hep lipid drop | MOR ag counter | m5-HT2A ag conf
Cc1c(N2C(=O)CS/C2=N\N=C\c2ccc(Cl)cc2)c(=O)n(-c2ccccc2)n1C | -4 | 22 | 0 | 1 | -1 | · | · | ·
COc1ccc2c(c1)c(=O)oc1cc(OCC(=O)NC3CC3)ccc12 | 1 | -4 | 15* | -1 | -1 | -18 | 0 | -4
Cc1ccc(CN2CCN(c3ncccn3)CC2)o1 | -3 | 1 | 30* | 1 | 2 | 7 | -1 | 60*
NCCc1nc(-c2ccccc2)cs1 | 4 | -7 | 35* | 3 | 0 | -8 | -1 | 14
O=C(N[C@H](CO)c1ccccc1)[C@H]1O[C@@H](n2ccc(=O)[nH]c2=O)[C@H](O)[C@@H]1O | · | · | 15* | · | · | · | -1 | 0
CN1CCN(c2ccc(NC(=O)c3sc4ccccc4c3Cl)cc2)CC1 | 6 | 16 | -2 | 2 | -3 | -4 | · | ·
Cc1ccc(C(C(=O)NCc2ccccc2)N(C(=O)c2csnn2)C2CC2)cc1 (stereo unspecified) | 10 | 6 | 19* | 0 | 1 | -15 | -1 | -3
CCCCN(C(=O)CSCC(=O)Nc1ccc(C)cc1)c1c(N)n(CC(C)C)c(=O)[nH]c1=O | -1 | 7 | 4 | 2 | 2 | · | · | ·
CCOC(=O)Cn1c(=O)n(Cc2ccc(C)cc2)c(=O)c2cccnc21 | -4 | -5 | 50* | 0 | -2 | 15 | -1 | -3
CC(C)(C)OC(=O)NNC(=S)NC1CCCCC1 | -1 | 6 | 16* | 0 | 1 | 1 | -1 | 3
COCCNC(=O)COC(=O)/C=C/c1c(C)nn(Cc2ccc(Cl)cc2Cl)c1Cl | -6 | 35 | 35* | 0 | 1 | · | -1 | -5
Nc1ccc(C(=O)N/N=C2\CCCc3c2[nH]c2ccccc32)cc1 | 0 | 25 | -7 | -1 | -2 | · | · | ·
CCN(CC)C(=O)C1CCN(S(=O)(=O)c2cccc3nonc23)CC1 | 2 | 4 | 4 | 0 | 2 | 1 | · | ·
CCOC(=O)CN1CCS(=O)(=O)CC1 | 3 | 4 | 16* | 1 | -3 | -12 | 0 | 2
CCCn1c(N2CCN(Cc3ccc(Cl)cc3)CC2)nc2ccccc21 | 2 | 20 | 22* | 8 | 0 | -7 | 0 | 13
CC(C)(C)n1nnnc1C(c1ccccc1)N1CCN(C(=O)C2CCCO2)CC1 (stereo unspecified) | · | · | 2 | · | · | · | · | ·
